# Data published in ChEMBL document CHEMBL1148469, “Structural basis for the synthesis of indirubins as potent and selective inhibitors of glycogen synthase kinase-3 and cyclin-dependent kinases” (J Med Chem, 2004).
# Assays:
# [1] = molecular target: Cyclin-dependent kinase 5/CDK5 activator 1 (Homo sapiens, UniProt Q00535); assay: Inhibitory activity against Cyclin-dependent kinase 5-p35nck5a; type: protein-complex assay
# Procedure, shortened: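 Recombinant mammalian CDK5 and p25 (truncated p35 activator), each expressed in E. coli as a GST fusion, purified on glutathione-agarose and mixed in equal amounts. IC50 from dose-response curves.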
# [2] = molecular target: Cyclin-dependent kinase 1/cyclin B (Marthasterias glacialis); assay: Inhibitory activity against cyclin dependent kinase 1-cyclinB from starfish (Marthasterias glacialis) oocytes
# [3] = molecular target: Glycogen synthase kinase-3 alpha/beta (Sus scrofa); assay: Inhibition of glycogen synthase kinase-3-alpha/beta (GSK-3-alpha/beta) in porcine brain relative to indirubin
# [4] = molecular target: Glycogen synthase kinase-3 alpha/beta (Sus scrofa); assay: Inhibitory activity against GSK-3-alpha/beta from porcine brain
# Sequence of Cyclin-dependent kinase 5/CDK5 activator 1 (Q00535 whole entry, the tested form may be a part): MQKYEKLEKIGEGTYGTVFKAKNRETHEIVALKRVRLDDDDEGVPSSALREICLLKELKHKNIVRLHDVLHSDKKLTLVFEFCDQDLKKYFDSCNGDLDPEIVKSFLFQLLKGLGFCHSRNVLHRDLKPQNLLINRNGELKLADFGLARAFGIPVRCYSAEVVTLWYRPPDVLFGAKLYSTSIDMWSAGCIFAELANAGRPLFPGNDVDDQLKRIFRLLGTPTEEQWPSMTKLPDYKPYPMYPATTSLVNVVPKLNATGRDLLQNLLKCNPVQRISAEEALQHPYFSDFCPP
# Sequence of Cyclin-dependent kinase 5/CDK5 activator 1 (Q15078 whole entry, further chain, the tested form may be a part): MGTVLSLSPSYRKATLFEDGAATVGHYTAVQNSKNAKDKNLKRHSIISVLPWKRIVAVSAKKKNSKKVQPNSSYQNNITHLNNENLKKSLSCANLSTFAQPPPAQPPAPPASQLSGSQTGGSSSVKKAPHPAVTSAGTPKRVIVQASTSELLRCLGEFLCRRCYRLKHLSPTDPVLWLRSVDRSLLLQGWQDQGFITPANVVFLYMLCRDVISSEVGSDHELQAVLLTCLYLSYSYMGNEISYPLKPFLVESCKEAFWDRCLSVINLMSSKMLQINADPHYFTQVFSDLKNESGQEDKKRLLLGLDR
Compound,IC50 [1],IC50 [2],IC50 [3],IC50 [4]
Cn1c(O)c(C2=Nc3ccccc3C2=O)c2ccccc21,> 100 µM,> 100 µM,–,–
CC(=O)O/N=C1/C(c2c(O)[nH]c3ccccc23)=Nc2ccccc21,0.7 µM,–,–,–
O=C1C(c2c(O)[nH]c3ccccc23)=Nc2ccc(Br)cc21,–,–,0.35 µM,–
C=Cc1ccc2c(-c3[nH]c4ccccc4c3N=O)c(O)[nH]c2c1,0.42 µM,1.2 µM,–,0.06 µM
O=C1C(c2c(O)[nH]c3ccc([N+](=O)[O-])cc23)=Nc2ccccc21,–,–,0.042 µM,–
O=C1C(c2c(O)[nH]c3ccc(Br)cc23)=Nc2ccc(Br)cc21,–,–,0.25 µM,–
O=C1C(c2c(O)[nH]c3cc(Br)ccc23)=Nc2ccccc21,53 µM,–,–,–
O=C1C(c2c(O)[nH]c3cc(Cl)c(Cl)cc23)=Nc2ccccc21,60 µM,45 µM,–,0.03 µM
O=C1C(c2c(O)[nH]c3ccc(Br)cc23)=Nc2ccccc21,–,–,0.055 µM,–
O=Nc1c(-c2c(O)[nH]c3cc(Br)ccc23)[nH]c2cc(Br)ccc12,1.3 µM,17 µM,–,0.12 µM
CO/N=C1/C(c2c(O)[nH]c3ccccc23)=Nc2ccccc21,0.4 µM,–,–,–
CC(=O)O/N=C1/C(=C2/C(=O)Nc3cc(Br)c(C)cc32)Nc2ccccc21,30 µM,31 µM,–,0.007 µM
CO/N=C1/C(c2c(O)[nH]c3cc(Br)ccc23)=Nc2ccccc21,2.2 µM,3.7 µM,–,0.03 µM
C=Cc1ccc2c(C3=Nc4ccccc4C3=O)c(O)[nH]c2c1,2.4 µM,4.2 µM,–,0.24 µM
O=C1C(c2c(O)[nH]c3cc(F)ccc23)=Nc2ccccc21,1 µM,–,–,–
Cc1cc2c(-c3[nH]c4ccccc4c3N=O)c(O)[nH]c2cc1Br,0.13 µM,–,–,–
Cn1c(O)c(-c2[nH]c3ccccc3c2N=O)c2ccc(Br)cc21,> 100 µM,92 µM,–,> 100 µM
O=C1C(c2c(O)[nH]c3cc(Cl)ccc23)=Nc2ccccc21,> 100 µM,> 100 µM,–,0.14 µM
O=Nc1c(-c2c(O)[nH]c3cc(Cl)ccc23)[nH]c2ccccc12,0.1 µM,0.65 µM,–,0.02 µM
CC(=O)O/N=C1/C(=C2/C(=O)Nc3cc(Cl)c(Cl)cc32)Nc2ccccc21 [INDIRUBIN 1],0.1 µM,30 µM,–,0.004 µM
CC(=O)O/N=C1/C(c2c(O)[nH]c3cc(F)ccc23)=Nc2ccccc21,0.3 µM,–,–,–

Compound,IC50 [1],IC50 [2],IC50 [3],IC50 [4]
O=Nc1c(-c2c(O)[nH]c3ccccc23)[nH]c2cc(Br)ccc12,–,3 µM,–,–
CC(=O)O/N=C1/C(=C2/C(=O)Nc3cc(Br)ccc32)Nc2ccccc21 [6-BROMOINDIRUBIN-3'-ACETOXIME],2.4 µM,63 µM,–,0.01 µM
CC(=O)O/N=C1/C(=C2/C(=O)Nc3cc(Br)c([N+](=O)[O-])cc32)Nc2ccccc21,31 µM,11 µM,–,0.006 µM
O=C1C(c2c(O)[nH]c3cc(I)ccc23)=Nc2ccccc21,5.3 µM,1.6 µM,–,0.055 µM
CC(=O)O/N=C1/C(c2c(O)[nH]c3cc(I)ccc23)=Nc2ccccc21,1.3 µM,2.2 µM,–,0.013 µM
C=Cc1ccc2c(C3=Nc4ccccc4/C3=N\OC(C)=O)c(O)[nH]c2c1,0.4 µM,1.6 µM,–,0.065 µM
Cc1ccc2[nH]c(O)c(C3=Nc4ccccc4C3=O)c2c1,–,–,0.062 µM,–
CC(=O)O/N=C1/C(c2c(O)[nH]c3cc(Cl)ccc23)=Nc2ccccc21,0.2 µM,30 µM,–,0.017 µM
O=Nc1c(-c2c(O)[nH]c3cc(F)ccc23)[nH]c2ccccc12,0.15 µM,0.32 µM,–,0.13 µM
O=C1C(c2c(O)[nH]c3ccccc23)=Nc2cc(Br)ccc21,> 100 µM,> 100 µM,–,22 µM
O=C1C(c2c(O)[nH]c3ccc(F)cc23)=Nc2ccccc21,–,–,0.078 µM,–
O=Nc1c(-c2c(O)[nH]c3cc(I)ccc23)[nH]c2ccccc12,0.3 µM,–,–,–
Cn1c(O)c(-c2[nH]c3ccccc3c2N=O)c2ccccc21,> 100 µM,73 µM,–,–
O=C1C(c2c(O)[nH]c3cccc(Cl)c23)=Nc2ccccc21,10 µM,10 µM,–,> 100 µM
Cc1cc2c(C3=Nc4ccccc4C3=O)c(O)[nH]c2cc1Br,60 µM,30 µM,–,0.025 µM
O=C1C(c2c(O)[nH]c3cc(Br)ccc23)=Nc2cc(Br)ccc21,> 100 µM,> 100 µM,–,4.5 µM
O=C1C(c2c(O)[nH]c3ccc(Cl)cc23)=Nc2ccccc21,–,–,0.05 µM,–
Cn1c(O)c(C2=Nc3ccccc3C2=O)c2ccc(Br)cc21,> 100 µM,> 100 µM,–,> 100 µM
O=C1C(c2c(O)[nH]c3cc(Br)c([N+](=O)[O-])cc23)=Nc2ccccc21,> 100 µM,> 100 µM,–,0.1 µM
O=Nc1c(-c2c(O)[nH]c3cc(Br)c([N+](=O)[O-])cc23)[nH]c2ccccc12,0.15 µM,–,–,–
